Compound activity as filed in PubChem.
JNK3 blocker: blocks human JNK3 kinase activity; P53779; purified JNK3 kinase activity, HTS; inhibition, % at 8 µM; 60,000 tested, 0.61% active; AID 746; in the data active = inhibition above about 17%
RORA act: RORA (human) activation; P35398; CHO-K1 Gal4-RORA LBD luciferase reporter, luminescence; percent increase over mock-subtracted basal signal; activation, % at 10 µM; 65,000 tested, 1.5% active; AID 560;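 active = activation above the mean of all tested compounds plus 3 SD, cut at about 49% in these data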
D1 mod: D1 dopamine receptor (human) allosteric modulation | P21728 | HEK293 D1, CRE-luciferase, dopamine EC30 potentiation; actives deviate in either direction | B-score at 10 µM | 58,000 tested, 5.9% active;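 active = luminescence count or its row- and column-corrected plate score outside the 99.7% band of the plate's sample wells, on either side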
HEK293 NFkB inh: inhibitors of the PMA/ionomycin-induced NF-kB reporter in HEK293 cells; AID 465; 62,000 tested, 0.21% active; HEK-293 NF-kB luciferase reporter, luminescence; inhibition, % at 3 µM;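 active = inhibition above the mean of all tested compounds plus 3 SD, cut at about 40% in these data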
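System: NF-kB luciferase reporter HEK-293 cells | Replication: Single test | Control set: DMSO vs reference inhibitor | Evaluation: % inhibition | Schedule: 1 h pretreatment, 16 h stimulation, 37 °C | Probe or stimulus: PMA with ionomycin | Compound dosing: One dose, 3 µM | Detection: Luciferase luminescence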
SF1 activator: activators of human nuclear receptor SF-1. CHO-K1 Gal4-SF-1 LBD luciferase reporter; % increase over DMSO SF-1-specific signal. Q13285. 65,000 tested, 1.9% active. AID 522. activation, % at 10 µM;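 active = activation above the mean activation of all tested compounds plus 3 SD, cut at about 50% in these data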
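Test system: transient Gal4-SF-1 LBD reporter, CHO-K1; Amount: 4,000 CHO-K1 cells per well; Doses: 10 µM only; Timing: compound exposure 20 h at 37 °C; Signal: luciferase light emission; Read-out basis: percent activation relative to DMSO median and mock-transfected background; Control set: DMSO negative control and −SF1 background wells; Replicates: one test per compound.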
D1 PAM confirm: D1 receptor (human) allosteric modulation, confirmed; 2,200 tested, 88% active; luminescence at 10 µM; shares compounds with D1 mod; HEK293 D1 CRE-luciferase, dopamine EC30 potentiation; active compounds read high;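 active = luminescence in either of two replicates above the same-plate mean plus 3 SD of the low-dose dopamine control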
D1 no dopamine: secondary test of D1 modulators: activity without dopamine; 1,900 tested, 0.8% active; HEK293 D1 CRE-luciferase, luminescence, no dopamine; active compounds read high; shares compounds with D1 mod; luminescence at 10 µM; in the data active = luminescence above about 3900
Isoprot counter: isoproterenol response counter-screen activity for D1 modulators | HEK293 D1 CRE-luciferase, isoproterenol EC30 counter-screen | calls only at 10 µM | 2,200 tested, 63% active | AID 647 | shares compounds with D1 mod;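 active = luminescence in either replicate above plate mean of wells with a partly effective reference agonist dose plus 3 SD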;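 also: isoproterenol raises cAMP through native beta-adrenoceptor Gs so signal bypasses D1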
Numbers stand for hits; . = inactive; / = not tested or not shown; + = active, no number. Rows were chosen to be rich in hits. Some 7.9% of all compounds tested hit in one or more screens of this group.

SMILES	JNK3 blocker	RORA act	D1 mod	HEK293 NFkB inh	SF1 activator	D1 PAM confirm	Isoprot counter	others
Cn1c(=O)cc(SCC(=O)N2CCC3(CC2)OCCO3)c2ccc(Cl)cc21	.	.	.	.	.	/	/
Cc1ccccc1NC1=NCCCS1	.	.	.	.	.	/	/
CCC(=NCCCN(C)C)c1c(O)n(-c2ccc(OC)cc2)c(=O)[nH]c1=O	.	.	.	.	.	/	/
CCOC(=O)C1C(=O)NC23CCCC2C1c1ccccc1O3 (centres undefined)	.	.	.	.	.	/	/
COc1cc(C2NCc3ccccc3-n3cccc32)ccc1O (centres undefined)	.	.	.	.	.	/	/
Clc1ccc(COC(Cn2ccnc2)c2ccc(Cl)cc2Cl)c(Cl)c1 (centres undefined)	.	.	.	/	.	/	/
NC(=O)OCCSc1nnc(-c2cccc(C(N)=S)c2)o1	.	.	.	.	.	/	/
Fc1ccc(NC2=NCCS2)cc1Cl	.	.	4.06	.	.	11272	.	D1 no dopamine=.
COc1cc2nc(CN3CC=C(c4ccccc4)CC3)[nH]c(=O)c2cc1OC	.	.	.	.	.	/	/
CN1C(=O)c2ccccc2Sc2ccc(C(=O)N3CCC4(CC3)OCCO4)cc21	/	.	9.58	.	.	.	.
CC(C)[C@H]1C(=O)N2CCC[C@H]2[C@]2(O)O[C@](NC(=O)[C@@H]3C=C4c5cccc6[nH]cc(c56)C[C@H]4N(C)C3)(C(C)C)C(=O)N12	.	.	36.5	/	.	25260	+	D1 no dopamine=20144
